ChEMBL document CHEMBL5653612, “Catalytic site remodelling of the DOT1L methyltransferase by selective inhibitors” (Nat Commun, 2012)
Active and inactive are the calls of the source. No cut-off for these calls is given here.

Legend:
[1] = Apparent permeability across basolateral to apical side in human Caco-2 cells at 10 uM incubated for 90 mins at pH 7.4 by LC/MS analysis; type: ADME, cell-based; conditions: Caco-2, pH 7.4
[2] = Apparent permeability across apical to basolateral side in human Caco-2 cells at 10 uM incubated for 90 mins at pH 7.4 by LC/MS analysis; type: ADME, cell-based; conditions: Caco-2, pH 7.4
cells [3] = conditions: Homo sapiens, A-431
[4] = target: Histone-lysine N-methyltransferase SUV39H2 (Homo sapiens) (UniProt Q9H5I1); test: Inhibition of SUV39H2 (unknown origin) using H3 1-25 peptide in presence of SAM
Sequence of Histone-lysine N-methyltransferase SUV39H2 (Homo sapiens) (Q9H5I1 whole entry): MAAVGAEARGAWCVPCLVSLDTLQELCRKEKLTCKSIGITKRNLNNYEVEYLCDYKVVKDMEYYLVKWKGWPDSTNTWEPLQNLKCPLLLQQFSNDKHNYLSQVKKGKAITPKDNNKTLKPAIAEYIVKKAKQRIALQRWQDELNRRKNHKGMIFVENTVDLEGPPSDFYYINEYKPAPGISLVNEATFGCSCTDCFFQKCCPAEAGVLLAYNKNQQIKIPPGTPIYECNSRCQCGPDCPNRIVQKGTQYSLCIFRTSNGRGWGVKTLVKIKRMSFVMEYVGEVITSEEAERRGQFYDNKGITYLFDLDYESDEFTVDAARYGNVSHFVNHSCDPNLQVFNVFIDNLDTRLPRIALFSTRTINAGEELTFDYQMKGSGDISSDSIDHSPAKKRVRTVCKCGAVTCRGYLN
Method in brief: (§1)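 Radiometric methyltransferase panel in which 3H-SAM, at or below each enzyme's Km, methylates biotinylated peptide substrates. They were quenched with 7.5 M guanidine-HCl, diluted, captured on streptavidin flash plates for 1 h, and counted by scintillation.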

[5] = target: Histone-lysine N-methyltransferase SETDB1 (Homo sapiens) (UniProt Q15047); test: Inhibition of SETDB1 (unknown origin) using H3 1-25 peptide in presence of SAM; method in brief: as §1
[6] = target: Histone-lysine N-methyltransferase 2A (Homo sapiens) (UniProt Q03164); test: Inhibition of MLL (unknown origin) using H3 1-25 peptide in presence of SAM; method in brief: as §1
MV4-11 = test: Downregulation of H3K79me2 in human MV4-11 cells habouring MLL/AF4 fusion protein measured upto 48 hrs by immuno blot analysis; type: functional, cell-based
[7] = target: T1, Protein arginine N-methyltransferase 5 (Homo sapiens, UniProt O14744); test: Inhibition of PRMT5 (unknown origin) using H4 1-24 peptide in presence of SAM; method in brief: as §1
T1 sequence (O14744 whole entry): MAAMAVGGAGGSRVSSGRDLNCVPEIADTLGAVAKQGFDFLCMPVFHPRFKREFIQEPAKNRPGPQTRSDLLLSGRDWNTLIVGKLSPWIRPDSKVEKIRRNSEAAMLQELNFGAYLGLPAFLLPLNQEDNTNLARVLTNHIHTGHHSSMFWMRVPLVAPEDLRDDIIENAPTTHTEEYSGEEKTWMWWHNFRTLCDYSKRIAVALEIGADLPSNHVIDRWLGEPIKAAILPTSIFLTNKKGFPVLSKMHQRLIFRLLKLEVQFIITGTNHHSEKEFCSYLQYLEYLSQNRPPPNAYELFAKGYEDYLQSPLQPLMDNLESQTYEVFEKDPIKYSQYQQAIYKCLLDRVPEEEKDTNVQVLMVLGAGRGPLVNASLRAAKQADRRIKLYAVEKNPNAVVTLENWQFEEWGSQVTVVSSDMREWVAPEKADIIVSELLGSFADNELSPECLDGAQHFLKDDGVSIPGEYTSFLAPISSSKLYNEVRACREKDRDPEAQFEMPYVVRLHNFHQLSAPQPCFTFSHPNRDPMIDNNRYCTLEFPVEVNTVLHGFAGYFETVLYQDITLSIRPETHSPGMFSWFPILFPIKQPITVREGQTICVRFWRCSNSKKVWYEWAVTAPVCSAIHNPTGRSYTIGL

cells [8] = conditions: Homo sapiens, MCF-10A
[9] = target: Protein arginine N-methyltransferase 3 (Homo sapiens) (UniProt O60678); test: Inhibition of PRMT3 (unknown origin) using H3 1-24 peptide in presence of SAM; method in brief: as §1
Homo sapiens = organism: Homo sapiens; test: Inhibition of PRC2 (unknown origin) using H3 21-44 peptide in presence of SAM; method in brief: as §1
[10] = target: Histone-lysine N-methyltransferase SETD7 (Homo sapiens) (UniProt Q8WTS6); test: Inhibition of SETD7 (unknown origin) using H3 1-25 peptide in presence of SAM; method in brief: as §1
Sequence of Histone-lysine N-methyltransferase SETD7 (Homo sapiens) (Q8WTS6 whole entry): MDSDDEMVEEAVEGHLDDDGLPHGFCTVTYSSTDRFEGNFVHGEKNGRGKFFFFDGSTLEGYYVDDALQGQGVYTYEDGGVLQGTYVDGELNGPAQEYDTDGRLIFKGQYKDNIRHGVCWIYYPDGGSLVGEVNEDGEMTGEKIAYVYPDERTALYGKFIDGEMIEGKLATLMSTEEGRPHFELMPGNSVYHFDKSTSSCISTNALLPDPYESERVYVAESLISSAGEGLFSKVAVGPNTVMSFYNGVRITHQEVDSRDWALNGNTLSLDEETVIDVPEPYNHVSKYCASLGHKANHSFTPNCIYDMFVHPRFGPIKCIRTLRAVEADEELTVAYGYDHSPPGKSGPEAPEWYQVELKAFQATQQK

[11] = target: Histone-lysine N-methyltransferase EHMT2 (Homo sapiens) (UniProt Q96KQ7); test: Inhibition of G9a (unknown origin) using H3 1-25 peptide in presence of SAM; method in brief: as §1
Sequence of Histone-lysine N-methyltransferase EHMT2 (Homo sapiens) (Q96KQ7 whole entry): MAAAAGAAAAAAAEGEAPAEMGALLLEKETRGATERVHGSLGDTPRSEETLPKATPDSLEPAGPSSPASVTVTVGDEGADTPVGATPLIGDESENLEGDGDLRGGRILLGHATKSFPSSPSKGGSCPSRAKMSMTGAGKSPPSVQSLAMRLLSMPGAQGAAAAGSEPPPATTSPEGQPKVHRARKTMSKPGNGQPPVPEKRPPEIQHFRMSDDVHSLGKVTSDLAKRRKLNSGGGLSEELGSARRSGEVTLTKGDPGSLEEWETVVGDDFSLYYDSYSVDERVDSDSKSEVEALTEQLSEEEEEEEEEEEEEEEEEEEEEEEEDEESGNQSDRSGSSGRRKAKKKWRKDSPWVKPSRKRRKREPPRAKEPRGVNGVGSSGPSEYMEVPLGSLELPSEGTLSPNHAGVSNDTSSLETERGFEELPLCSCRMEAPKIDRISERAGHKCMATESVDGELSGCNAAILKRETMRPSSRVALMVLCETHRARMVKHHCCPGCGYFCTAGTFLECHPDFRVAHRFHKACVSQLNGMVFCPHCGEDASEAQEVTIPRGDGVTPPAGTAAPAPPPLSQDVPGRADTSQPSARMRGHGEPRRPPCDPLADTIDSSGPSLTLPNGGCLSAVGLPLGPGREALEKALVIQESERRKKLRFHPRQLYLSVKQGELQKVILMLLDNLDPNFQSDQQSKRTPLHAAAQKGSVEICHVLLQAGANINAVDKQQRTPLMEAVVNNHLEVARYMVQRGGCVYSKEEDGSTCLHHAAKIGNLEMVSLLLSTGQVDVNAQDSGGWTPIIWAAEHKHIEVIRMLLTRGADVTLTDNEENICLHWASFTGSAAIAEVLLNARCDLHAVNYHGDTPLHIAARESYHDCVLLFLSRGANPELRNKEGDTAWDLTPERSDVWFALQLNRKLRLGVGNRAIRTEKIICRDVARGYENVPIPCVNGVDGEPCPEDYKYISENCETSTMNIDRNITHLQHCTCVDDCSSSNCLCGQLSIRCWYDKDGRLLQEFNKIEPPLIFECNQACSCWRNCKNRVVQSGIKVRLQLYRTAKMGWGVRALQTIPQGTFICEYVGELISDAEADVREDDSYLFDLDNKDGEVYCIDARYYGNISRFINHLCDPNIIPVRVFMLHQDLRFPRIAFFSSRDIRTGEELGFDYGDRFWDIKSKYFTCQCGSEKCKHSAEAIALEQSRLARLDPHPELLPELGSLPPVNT

[12] = target: Histone-lysine N-methyltransferase KMT5C (Homo sapiens) (UniProt Q86Y97); test: Inhibition of SUV420H2 (unknown origin) using H4 K20Me1 peptide in presence of SAM; method in brief: as §1
[13] = target: N-lysine methyltransferase KMT5A (Homo sapiens) (UniProt Q9NQR1); test: Inhibition of SETD8 (unknown origin) using […] in presence of SAM; method in brief: as §1
[14] = target: Histone-lysine N-methyltransferase EHMT1 (Homo sapiens) (UniProt Q9H9B1); test: Inhibition of EHMT1 (unknown origin) using H3 1-25 peptide in presence of SAM; method in brief: as §1
Sequence of Histone-lysine N-methyltransferase EHMT1 (Homo sapiens) (Q9H9B1 whole entry): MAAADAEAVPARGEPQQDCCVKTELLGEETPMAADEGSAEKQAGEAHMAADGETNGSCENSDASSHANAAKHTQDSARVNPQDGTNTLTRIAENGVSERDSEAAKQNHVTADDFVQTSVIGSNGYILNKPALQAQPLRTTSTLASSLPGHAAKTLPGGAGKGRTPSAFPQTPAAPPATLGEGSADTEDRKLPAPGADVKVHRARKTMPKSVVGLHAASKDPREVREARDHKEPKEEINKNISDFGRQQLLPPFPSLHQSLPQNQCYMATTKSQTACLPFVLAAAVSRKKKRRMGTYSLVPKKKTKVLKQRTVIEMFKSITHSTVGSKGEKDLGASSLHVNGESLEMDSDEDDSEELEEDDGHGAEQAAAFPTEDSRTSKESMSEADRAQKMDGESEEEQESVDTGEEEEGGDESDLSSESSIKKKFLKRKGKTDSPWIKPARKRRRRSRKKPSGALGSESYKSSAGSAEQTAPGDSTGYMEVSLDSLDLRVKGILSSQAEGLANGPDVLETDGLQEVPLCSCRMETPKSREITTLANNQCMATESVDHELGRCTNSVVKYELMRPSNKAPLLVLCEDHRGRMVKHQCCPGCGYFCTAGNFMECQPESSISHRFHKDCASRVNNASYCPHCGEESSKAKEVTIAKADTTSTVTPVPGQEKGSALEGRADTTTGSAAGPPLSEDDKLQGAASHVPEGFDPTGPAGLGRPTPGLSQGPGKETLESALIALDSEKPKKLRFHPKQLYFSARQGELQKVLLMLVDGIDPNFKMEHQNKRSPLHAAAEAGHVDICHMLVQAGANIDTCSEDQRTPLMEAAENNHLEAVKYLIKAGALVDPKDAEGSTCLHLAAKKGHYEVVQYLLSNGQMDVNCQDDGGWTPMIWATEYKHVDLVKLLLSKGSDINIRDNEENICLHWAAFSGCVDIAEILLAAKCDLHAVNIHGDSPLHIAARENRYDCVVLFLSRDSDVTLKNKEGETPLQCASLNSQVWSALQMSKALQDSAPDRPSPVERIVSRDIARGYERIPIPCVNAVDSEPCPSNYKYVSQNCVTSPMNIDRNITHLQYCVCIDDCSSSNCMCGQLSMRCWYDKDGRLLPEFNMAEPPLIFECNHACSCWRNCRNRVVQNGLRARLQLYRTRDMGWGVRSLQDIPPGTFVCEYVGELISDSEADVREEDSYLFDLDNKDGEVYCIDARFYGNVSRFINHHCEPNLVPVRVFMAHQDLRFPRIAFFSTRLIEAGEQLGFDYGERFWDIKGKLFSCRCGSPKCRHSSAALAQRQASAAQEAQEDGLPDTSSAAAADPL

MOLM-13 [15] = test: Downregulation of H3K79me2 in human MOLM-13 cells at 1 uM by immuno blot analysis; type: functional, cell-based; conditions: time 3-7 day, TDE = time-dependent effect
Method in brief: (§2)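 Exponentially growing Molm13 cells were plated at 2 × 10^5 per well in 2 ml and exposed to 1 μM compound or DMSO for the indicated times. Extracted histones (3 μg) were run on 10% Bis-Tris gels and transferred to nitrocellulose. Blots were probed with primary antibody (1:1000 in 5% milk/TBS-T), then anti-rabbit secondary, with chemiluminescent detection.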

[16] = target: T1, Protein arginine N-methyltransferase 5; test: Inhibition of human PRMT5; method in brief: as §1
[17] = target: DNA (cytosine-5)-methyltransferase 1 (Homo sapiens) (UniProt P26358); test: Inhibition of DNMT1 (unknown origin) using ds-DNA peptide in presence of SAM; method in brief: as §1
MOLM-13 [18] = test: Downregulation of H3K79me2 in human MOLM-13 cells measured for 3 to 7 days by immuno blot analysis; type: functional, cell-based; conditions: dose 1.0 µM, time 3-7 day; method in brief: as §2
[19] = target: Histone-lysine N-methyltransferase KMT5B (Homo sapiens) (UniProt Q4FZB7); test: Inhibition of […] (unknown origin) using H4 K20Me1 peptide in presence of SAM; method in brief: as §1
Sequence of Histone-lysine N-methyltransferase KMT5B (Homo sapiens) (Q4FZB7 whole entry, looked up, the tested form may be a part): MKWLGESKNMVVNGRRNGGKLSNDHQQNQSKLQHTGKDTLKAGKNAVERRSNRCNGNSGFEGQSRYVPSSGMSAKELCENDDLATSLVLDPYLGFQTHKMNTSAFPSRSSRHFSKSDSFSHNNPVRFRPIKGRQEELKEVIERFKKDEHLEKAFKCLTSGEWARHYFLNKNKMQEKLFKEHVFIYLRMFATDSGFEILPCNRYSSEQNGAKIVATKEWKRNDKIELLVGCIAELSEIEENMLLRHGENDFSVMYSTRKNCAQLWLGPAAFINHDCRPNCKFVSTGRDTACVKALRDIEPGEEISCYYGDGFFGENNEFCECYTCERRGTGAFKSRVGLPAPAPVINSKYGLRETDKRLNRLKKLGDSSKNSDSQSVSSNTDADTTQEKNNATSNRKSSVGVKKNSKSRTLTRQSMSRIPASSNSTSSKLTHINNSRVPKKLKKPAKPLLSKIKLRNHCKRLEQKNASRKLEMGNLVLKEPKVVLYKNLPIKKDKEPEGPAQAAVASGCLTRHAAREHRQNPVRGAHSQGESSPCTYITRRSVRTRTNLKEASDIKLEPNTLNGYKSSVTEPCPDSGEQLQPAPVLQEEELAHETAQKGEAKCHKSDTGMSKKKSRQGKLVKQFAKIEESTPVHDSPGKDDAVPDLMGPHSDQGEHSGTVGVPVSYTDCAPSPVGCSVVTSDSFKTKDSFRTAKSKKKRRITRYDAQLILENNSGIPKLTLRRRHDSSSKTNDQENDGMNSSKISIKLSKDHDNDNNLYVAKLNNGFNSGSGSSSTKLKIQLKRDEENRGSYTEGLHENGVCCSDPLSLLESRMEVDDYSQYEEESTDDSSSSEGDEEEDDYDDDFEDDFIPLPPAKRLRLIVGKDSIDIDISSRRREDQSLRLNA

[20] = target: Histone-lysine N-methyltransferase, H3 lysine-79 specific (Homo sapiens, UniProt Q8TEK3); test: Inhibition of recombinant N-terminal DOT1L (1 to 420 residues) (unknown origin) expressed in Escherichia coli (DE3) using [3H]-SAM as substrate preincubated for 30 mins followed by substrate addition and measured after 2 hrs by Topcount reader analysis

SMILES: C[C@H]1O[C@@H](O[C@H]2[C@@H](O)C[C@H](O[C@H]3[C@@H](O)C[C@H](O[C@H]4CC[C@@]5(C)[C@H](CC[C@@H]6[C@@H]5C[C@@H](O)[C@]5(C)[C@@H](C7=CC(=O)OC7)CC[C@]65O)C4)O[C@@H]3C)O[C@@H]2C)C[C@H](O)[C@@H]1O [DIGOXIN]
- Papp B→A at 1.5 h, 10 µM [1]: 13.2 ×10⁻⁶ cm/s
- Papp A→B at 1.5 h, 10 µM [2]: 0.4 ×10⁻⁶ cm/s

SMILES: CC(C)N(CCCNC(=O)Nc1ccc(C(C)(C)C)cc1)C[C@H]1O[C@@H](n2ccc3c(N)ncnc32)[C@H](O)[C@@H]1O
- IC50 (cells [3]): 264 nM
- inhibition [4]: inactive
- inhibition [5]: inactive
- inhibition [6]: inactive
- Activity (MV4-11): Active
- inhibition [7]: inactive
- Papp B→A at 1.5 h, 10 µM [1]: 5.4 ×10⁻⁶ cm/s
- IC50 (cells [8]): 84 nM
- inhibition [9]: inactive
- inhibition (Homo sapiens): inactive
- inhibition [10]: inactive
- inhibition [11]: inactive
- inhibition [12]: inactive
- inhibition [13]: inactive
- inhibition [14]: inactive
- Activity (MOLM-13 [15]): Tde
- IC50 [16]: 500 nM
- inhibition [17]: inactive
- Activity (MOLM-13 [18]): Dose-Dependent Effect
- inhibition [19]: inactive

SMILES: CC(C)N(CCCNC(=O)c1ccc(C(C)(C)C)cc1)C[C@H]1O[C@@H](n2cnc3c(N)ncnc32)[C@H](O)[C@@H]1O
- IC50 [20]: Not Active

SMILES: COCCc1ccc(OCC(O)CNC(C)C)cc1 (stereo not given) [METOPROLOL]
- Papp B→A at 1.5 h, 10 µM [1]: 31.1 ×10⁻⁶ cm/s
- Papp A→B at 1.5 h, 10 µM [2]: 68.2 ×10⁻⁶ cm/s
